ChEMBL document CHEMBL1125540, “Antiviral and antitumor structure-activity relationship studies on tetracyclic eudistomines” (1992)
In brackets after ≈: the same amount, converted by molar mass.

Columns and labels:
Type in all cases: functional
[1] = Evaluation for antiviral activity against vesicular stomatitis virus in primary rabbit kidney cell cultures(PRK) (Concentration required to reduce virus-induced cytopathogenicity by 50%); settings: Oryctolagus cuniculus
[2] = Evaluated for antiviral activity against herpes simplex virus-1(KOS) in primary rabbit kidney cell cultures(PRK) (Concentration required to reduce virus-induced cytopathogenicity by 50%); settings: Oryctolagus cuniculus
[3] = Evaluation for antiviral activity against herpes simplex virus-1(F) in primary rabbit kidney cell cultures(PRK) (Concentration required to reduce virus-induced cytopathogenicity by 50%); settings: Oryctolagus cuniculus
[4] = test system: HeLa; test: Evaluation for antiviral activity against vesicular stomatitis virus in HeLa cell cultures (Concentration required to reduce virus-induced cytopathogenicity by 50%); settings: Homo sapiens
Summary of the method: (§1)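 HeLa cultures were infected with respiratory syncytial, vesicular stomatitis, Coxsackie B4 or polio-1 virus. The antiviral end-point is 50% reduction of virus-induced cytopathogenicity. Cytotoxicity is the minimum concentration producing microscopically detectable alteration of normal cell morphology.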

[5] = Evaluation for antiviral activity against herpes simplex virus-1(TK-) (B2006) in primary rabbit kidney cell cultures(PRK) (Concentration required to reduce virus-induced cytopathogenicity by 50%); settings: Oryctolagus cuniculus
[6] = test system: Vero; test: Evaluation in Vero cell cultures for cytotoxicity that is to cause microscopically detectable alteration of normal cell morphology; settings: Chlorocebus sabaeus
Summary of the method: (§2)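 Vero cultures were infected with parainfluenza-3, reovirus-1, Sindbis, Coxsackie B4 or Semliki forest virus. Values are concentrations giving 50% reduction of virus-induced cytopathogenicity, or a microscopically detectable alteration of normal cell morphology for cytotoxicity. Each is the average of two separate experiments.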

[7] = test system: Vero; test: Evaluation for antiviral activity against Sindbis virus in Vero cell cultures (Concentration required to reduce virus-induced cytopathogenicity by 50%); settings: Chlorocebus sabaeus; summary of the method: as §2
[8] = Evaluation in PRK cell cultures for cytotoxicity that is to cause microscopically detectable alteration of normal cell morphology; settings: Oryctolagus cuniculus
[9] = test system: HeLa; test: Evaluation in HeLa cell cultures for cytotoxicity that is to cause microscopically detectable alteration of normal cell morphology; settings: Homo sapiens; summary of the method: as §1
[10] = Evaluation for antiviral activity against herpes simplex virus-2(Lyons) in primary rabbit kidney cell cultures(PRK) (Concentration required to reduce virus-induced cytopathogenicity by 50%); settings: Oryctolagus cuniculus
[11] = test system: MOLT-4F; test: Inhibitory effect on the proliferation of human T-lymphoblast cells (Molt-4F); settings: read-out: ID50 (the source's name)
Summary of the method: (§3)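 Proliferation assay in murine leukemia L1210, human T-lymphoblast Molt-4F and human T-lymphocyte MT-4 cells. ID50 is the dose inhibiting tumor cell proliferation by 50%, expressed in μg/mL.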

[12] = test system: HeLa; test: Evaluation for antiviral activity against Coxsackie virus B4 in HeLa cell cultures (Concentration required to reduce virus-induced cytopathogenicity by 50%); settings: Homo sapiens; summary of the method: as §1
[13] = test system: Vero; test: Evaluation for antiviral activity against forest virus in Vero cell cultures (Concentration required to reduce virus-induced cytopathogenicity by 50%); settings: Chlorocebus sabaeus; summary of the method: as §2
[14] = test system: L1210; test: Inhibitory effect on the proliferation of murine leukemia cells (L1210); settings: Mus musculus, read-out: ID50 (the source's name); summary of the method: as §3
[15] = test system: MDCK; test: Compound was evaluated in MDCK cell cultures for cytotoxicity that is to cause microscopically detectable alteration of normal cell morphology; settings: Canis lupus familiaris
Summary of the method: (§4)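 Influenza A and B virus replication in MDCK cultures. Antiviral value is the concentration giving 50% reduction of virus-induced cytopathogenicity. Cytotoxicity is the concentration causing a microscopically detectable change in normal cell morphology.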

[16] = test system: Vero; test: Evaluation for antiviral activity against Coxsackie virus B4 in Vero cell cultures (Concentration required to reduce virus-induced cytopathogenicity by 50%); settings: Chlorocebus sabaeus; summary of the method: as §2
[17] = Evaluation for antiviral activity against herpes simplex virus-2(G) in primary rabbit kidney cell cultures(PRK) (Concentration required to reduce virus-induced cytopathogenicity by 50%); settings: Oryctolagus cuniculus
[18] = Evaluation for antiviral activity against vaccinia virus in primary rabbit kidney cell cultures(PRK) (Concentration required to reduce virus-induced cytopathogenicity by 50%); settings: Oryctolagus cuniculus
[19] = test system: HeLa; test: Compound was evaluated for antiviral activity against respiratory syncitial virus (long) in HeLa cell cultures (Concentration required to reduce virus-induced cytopathogenicity by 50%); settings: Homo sapiens; summary of the method: as §1
[20] = Evaluation for antiviral activity against herpes simplex virus-1 (McIntyre) in primary rabbit kidney cell cultures(PRK) (Concentration required to reduce virus-induced cytopathogenicity by 50%); settings: Oryctolagus cuniculus
[21] = test system: Vero; test: Evaluation for antiviral activity against reo virus-1 in Vero cell cultures (Concentration required to reduce virus-induced cytopathogenicity by 50%); settings: Chlorocebus sabaeus; summary of the method: as §2
[22] = test system: Influenza B virus; test: Concentration required to reduce influenza virus B (singapore) induced cytopathogenicity by 50%; summary of the method: as §4
[23] = Evaluation for antiviral activity against herpes simplex virus-2(196) in primary rabbit kidney cell cultures(PRK) (Concentration required to reduce virus-induced cytopathogenicity by 50%); settings: Oryctolagus cuniculus
[24] = test system: Influenza A virus; test: Concentration required to reduce influenza virus A (ishikawa) induced cytopathogenicity by 50%; summary of the method: as §4
[25] = test system: HeLa; test: Evaluation for antiviral activity against polio virus-1 in HeLa cell cultures (Concentration required to reduce virus-induced cytopathogenicity by 50%); settings: Homo sapiens; summary of the method: as §1
[26] = test system: Vero; test: Evaluation for antiviral activity against parainfluenza-3 virus in Vero cell cultures (Concentration required to reduce virus-induced cytopathogenicity by 50%); settings: Chlorocebus sabaeus; summary of the method: as §2
[27] = test system: MT4; test: Inhibitory effect on the proliferation of human T-lymphocyte (MT-4); settings: read-out: ID50 (the source's name); summary of the method: as §3

Row | Structure (SMILES) | MIC [1] [µg/mL] | MIC [4] [µg/mL] | MIC [5] [µg/mL] | MCC [6] [µg/mL] | MIC [7] [µg/mL] | MCC [8] [µg/mL] | MCC [9] [µg/mL] | MIC [10] [µg/mL] | IC50 [11] [µg/mL] | MIC [12] [µg/mL] | MIC [13] [µg/mL] | IC50 [14] [µg/mL] | MIC [16] [µg/mL] | MIC [17] [µg/mL] | MIC [18] [µg/mL] | MIC [19] [µg/mL] | MIC [20] [µg/mL] | MIC [21] [µg/mL] | MIC [23] [µg/mL] | MIC [25] [µg/mL] | further results
1 | N[C@@H]1CSCON2CCc3c([nH]c4ccccc34)[C@@H]12 | > 10 | > 10 | > 10 | 40 | > 10 | 40 | > 10 | > 10 | 5.14 (≈ 18.7 µM) | > 10 | > 10 | 17.4 (≈ 63.2 µM) | > 10 | > 10 | > 10 | > 8 | > 10 | > 10 | > 10 | > 10 | MIC [2]: > 10 µg/mL; MIC [3]: > 10 µg/mL; MCC [15]: 15 µg/mL; MIC [22]: > 8 µg/mL; MIC [24]: > 8 µg/mL; MIC [26]: > 10 µg/mL; IC50 [27]: 4.5 µg/mL (≈ 16.3 µM)
2 | COc1ccc2[nH]c3c(c2c1)CCN1OCSC[C@@H](N)[C@@H]31 | 0.02 (≈ 0.0655 µM) | 0.02 (≈ 0.0655 µM) | 0.04 (≈ 0.131 µM) | > 1 | 0.02 (≈ 0.0655 µM) | > 1 | 0.4 | 0.04 (≈ 0.131 µM) | 0.0062 (≈ 0.0203 µM) | 0.02 (≈ 0.0655 µM) | 0.07 (≈ 0.229 µM) | 0.005 (≈ 0.0164 µM) | 0.07 (≈ 0.229 µM) | 0.02 (≈ 0.0655 µM) | 0.02 (≈ 0.0655 µM) | 0.15 (≈ 0.491 µM) | 0.02 (≈ 0.0655 µM) | 0.07 (≈ 0.229 µM) | 0.02 (≈ 0.0655 µM) | 0.02 (≈ 0.0655 µM) | MIC [2]: 0.045 µg/mL (≈ 0.147 µM); MIC [3]: 0.07 µg/mL (≈ 0.229 µM); MCC [15]: 0.8 µg/mL; MIC [22]: > 0.32 µg/mL; MIC [24]: > 0.32 µg/mL; IC50 [27]: 0.005 µg/mL (≈ 0.0164 µM)
3 | c1ccc2c3c([nH]c2c1)C1CCSCON1CC3 (configuration not stated) | > 100 | > 10 | > 100 | > 40 | > 10 | > 200 | > 40 | > 100 | 18.3 (≈ 70.3 µM) | > 10 | > 10 | 24.9 (≈ 95.6 µM) | > 10 | > 100 | > 100 | > 8 | > 100 | > 10 | > 100 | > 10 | MCC [15]: 80 µg/mL; MIC [22]: > 40 µg/mL; MIC [24]: > 40 µg/mL; MIC [26]: > 10 µg/mL; IC50 [27]: 96 µg/mL (≈ 369 µM)
4 | COc1ccc2[nH]c3c(c2c1)CCN1OCSC[C@@H](N)[C@H]31 | > 4 | > 1 | > 4 | > 2.5 | > 1 | > 10 | 4 | > 4 | 0.94 (≈ 3.08 µM) | > 1 | > 1 | 6.54 (≈ 21.4 µM) | > 1 | > 4 | > 4 | > 1.6 | > 4 | > 1 | > 4 | > 1 | MIC [2]: > 4 µg/mL; MIC [3]: > 4 µg/mL; MIC [26]: > 1 µg/mL; IC50 [27]: 1.99 µg/mL (≈ 6.52 µM)
